Assay results from ChEMBL document CHEMBL1144932, “Design, synthesis, and biological properties of new bis(acridine-4-carboxamides) as anticancer agents” (J Med Chem, 2003).
Values belong to the compound of their own block, whether it stands above or below them.

Columns and labels:
[1] = Apparent equilibrium constant for DNA binding (G-C); format: ADME
How it was run: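 Ethidium displacement at pH 7.0 in buffer of 10 mM Na2HPO4, 10 mM NaH2PO4, 1 mM EDTA with 1.26 μM ethidium bromide and 1 μM CT-DNA, [poly(dA-dT)]2 or [poly(dG-dC)]2. Drug stock (~5 mM in DMSO) added serially. Fluorescence read at 20 °C, excitation 546 nm, emission 595 nm. C50 is the mean of three determinations. Kapp = 1.26/C50 × 10^7.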

Homo sapiens = organism: Homo sapiens; assay: In vitro cytotoxic activity against human colon adenocarcinoma (HT-29).; format: functional
How it was run: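 HT29 cells were seeded at 2.5 × 10^4 cells/mL of medium and drug solutions were added. Exposure lasted 144 h. IC50 is the drug concentration inhibiting cell growth by 50%. Assays were run in triplicate.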

SNB-19 [2] = assay: Percent growth of CNS SNB-19 cell line at compound concentration 10e-8 was determined; format: functional, Homo sapiens
How it was run: (§1)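 Cells in the NCI panel were exposed for 48 h to 10^-8, 10^-6 and 10^-4 or 10^-5 M drug. Growth is given as percent of untreated control (100%). Negative values are the percent of cells killed relative to the initial cell number.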

DU-145 [3] = assay: Percent growth of prostate DU-145 cell line at compound concentration 10e-5 was determined; format: functional, Homo sapiens; how it was run: as §1
NCI-H460 [4] = assay: Percent growth of lung-NSC NCI-H460 cell line at compound concentration 10e-5 was determined; format: functional, Homo sapiens; how it was run: as §1
SNB-19 [5] = assay: Percent growth of CNS SNB-19 cell line at compound concentration 10e-6 was determined; format: functional, Homo sapiens; how it was run: as §1
786-0 [6] = assay: Percent growth of renal 786-0 cell line at compound concentration 10e-5 was determined; format: functional, Homo sapiens; how it was run: as §1
786-0 [7] = assay: Percent growth of renal 786-0 cell line at compound concentration 10e-8 was determined; format: functional, Homo sapiens; how it was run: as §1
LOX IMVI [8] = assay: Percent growth of melanoma LOX IMVI cell line at compound concentration 10e-8 was determined; format: functional, Homo sapiens; how it was run: as §1
OVCAR-4 [9] = assay: Percent growth of ovarian OVCAR-4 cell line at compound concentration 10e-8 was determined; format: functional, Homo sapiens; how it was run: as §1
MCF7 [10] = assay: Percent growth of breast MCF-7 cell line at compound concentration 10e-6 was determined; format: functional, Homo sapiens; how it was run: as §1
MCF7 [11] = assay: Percent growth of breast MCF-7 cell line at compound concentration 10e-5 was determined; format: functional, Homo sapiens; how it was run: as §1
RPMI-8226 [12] = assay: Percent growth of leukemia RPMI-8226 cell line at compound concentration 10e-6 was determined; format: functional, Homo sapiens; how it was run: as §1
RPMI-8226 [13] = assay: Percent growth of leukemia RPMI-8226 cell line at compound concentration 10e-8 was determined; format: functional, Homo sapiens; how it was run: as §1
NCI-H460 [14] = assay: Percent growth of lung-NSC NCI-H460 cell line at compound concentration 10e-8 was determined; format: functional, Homo sapiens; how it was run: as §1
DU-145 [15] = assay: Percent growth of prostate DU-145 cell line at compound concentration 10e-8 was determined; format: functional, Homo sapiens; how it was run: as §1
DU-145 [16] = assay: Percent growth of prostate DU-145 cell line at compound concentration 10e-6 was determined; format: functional, Homo sapiens; how it was run: as §1
RPMI-8226 [17] = assay: Percent growth of leukemia RPMI-8226 cell line at compound concentration 10e-5 was determined; format: functional, Homo sapiens; how it was run: as §1
OVCAR-4 [18] = assay: Percent growth of ovarian OVCAR-4 cell line at compound concentration 10e-5 was determined; format: functional, Homo sapiens; how it was run: as §1
HCT-116 [19] = assay: Percent growth of colon HCT116 cell line at compound concentration 10e-6 was determined; format: functional, Homo sapiens; how it was run: as §1
LOX IMVI [20] = assay: Percent growth of melanoma LOX IMVI cell line at compound concentration 10e-6 was determined; format: functional, Homo sapiens; how it was run: as §1
SNB-19 [21] = assay: Percent growth of CNS SNB-19 cell line at compound concentration 10e-5 was determined; format: functional, Homo sapiens; how it was run: as §1
LOX IMVI [22] = assay: Percent growth of melanoma LOX IMVI cell line at compound concentration 10e-5 was determined; format: functional, Homo sapiens; how it was run: as §1
OVCAR-4 [23] = assay: Percent growth of ovarian OVCAR-4 cell line at compound concentration 10e-6 was determined; format: functional, Homo sapiens; how it was run: as §1
NCI-H460 [24] = assay: Percent growth of lung-NSC NCI-H460 cell line at compound concentration 10e-6 was determined; format: functional, Homo sapiens; how it was run: as §1
HCT-116 [25] = assay: Percent growth of colon HCT116 cell line at compound concentration 10e-8 was determined; format: functional, Homo sapiens; how it was run: as §1
786-0 [26] = assay: Percent growth of renal 786-0 cell line at compound concentration 10e-6 was determined; format: functional, Homo sapiens; how it was run: as §1
HCT-116 [27] = assay: Percent growth of colon HCT116 cell line at compound concentration 10e-5 was determined; format: functional, Homo sapiens; how it was run: as §1
MCF7 [28] = assay: Percent growth of breast MCF-7 cell line at compound concentration 10e-8 was determined; format: functional, Homo sapiens; how it was run: as §1
DU-145 [29] = assay: Percent growth of prostate DU-145 cell line at compound concentration 10e-4 was determined; format: functional, Homo sapiens; how it was run: as §1
LOX IMVI [30] = assay: Percent growth of melanoma LOX IMVI cell line at compound concentration 10e-4 was determined; format: functional, Homo sapiens; how it was run: as §1
HCT-116 [31] = assay: Percent growth of colon HCT116 cell line at compound concentration 10e-4 was determined; format: functional, Homo sapiens; how it was run: as §1
SNB-19 [32] = assay: Percent growth of CNS SNB-19 cell line at compound concentration 10e-4 was determined; format: functional, Homo sapiens; how it was run: as §1
NCI-H460 [33] = assay: Percent growth of lung-NSC NCI-H460 cell line at compound concentration 10e-4 was determined; format: functional, Homo sapiens; how it was run: as §1
RPMI-8226 [34] = assay: Percent growth of leukemia RPMI-8226 cell line at compound concentration 10e-4 was determined; format: functional, Homo sapiens; how it was run: as §1
MCF7 [35] = assay: Percent growth of breast MCF-7 cell line at compound concentration 10e-4 was determined; format: functional, Homo sapiens; how it was run: as §1
OVCAR-4 [36] = assay: Percent growth of ovarian OVCAR-4 cell line at compound concentration 10e-4 was determined; format: functional, Homo sapiens; how it was run: as §1
786-0 [37] = assay: Percent growth of renal 786-0 cell line at compound concentration 10e-4 was determined; format: functional, Homo sapiens; how it was run: as §1

- K app [1]: 8.8e+06 M⁻¹
SMILES: COc1ccc2nc3c(C(=O)NCCN(C)C)ccc(NCCN(C)CCNc4ccc(C(=O)NCCN(C)C)c5nc6ccc(OC)cc6c(O)c45)c3c(O)c2c1
- IC50 (Homo sapiens): 3300 nM

SMILES: CN(C)CCNc1ccc(C(=O)NCCN(C)CCNC(=O)c2ccc(NCCN(C)C)c3c(O)c4cc(O)ccc4nc23)c2nc3ccc(O)cc3c(O)c12
- IC50 (Homo sapiens): 8900 nM

SMILES: CN(C)CCNc1ccc(C(=O)NCCCN(C)CCCNC(=O)c2ccc(NCCN(C)C)c3cc4ccccc4nc23)c2nc3ccccc3cc12
- IC50 (Homo sapiens): 230 nM

SMILES: CN(C)CCNc1ccc(C(=O)NCCN(C)CCNC(=O)c2ccc(NCCN(C)C)c3cc4ccccc4nc23)c2nc3ccccc3cc12
- IC50 (Homo sapiens): 2000 nM

- K app [1]: 3.8e+07 M⁻¹
SMILES: CN(C)CCNC(=O)c1ccc(NCCN(C)CCNc2ccc(C(=O)NCCN(C)C)c3nc4ccccc4c(O)c23)c2c(O)c3ccccc3nc12
- IC50 (Homo sapiens): 410 nM

SMILES: COc1ccc2nc3c(C(=O)NCCN(C)CCNC(=O)c4ccc(NCCN(C)C)c5c(O)c6cc(OC)ccc6nc45)ccc(NCCN(C)C)c3c(O)c2c1
- IC50 (Homo sapiens): 890 nM

- K app [1]: 7.5e+07 M⁻¹
SMILES: CN(C)CCNC(=O)c1ccc(NCCCN(C)CCCNc2ccc(C(=O)NCCN(C)C)c3nc4ccccc4c(O)c23)c2c(O)c3ccccc3nc12
- Growth (SNB-19 [2]): 38%
- Growth (DU-145 [3]): -72%
- Growth (NCI-H460 [4]): -90%
- Growth (SNB-19 [5]): -20%
- Growth (786-0 [6]): -98%
- Growth (786-0 [7]): 30%
- Growth (LOX IMVI [8]): 30%
- Growth (OVCAR-4 [9]): 46%
- Growth (MCF7 [10]): -6%
- Growth (MCF7 [11]): -86%
- Growth (RPMI-8226 [12]): -37%
- Growth (RPMI-8226 [13]): 16%
- Growth (NCI-H460 [14]): 12%
- Growth (DU-145 [15]): 11%
- Growth (DU-145 [16]): -31%
- Growth (RPMI-8226 [17]): -49%
- Growth (OVCAR-4 [18]): -74%
- Growth (HCT-116 [19]): -35%
- Growth (LOX IMVI [20]): -65%
- IC50 (Homo sapiens): 0.43 nM
- Growth (SNB-19 [21]): -55%
- Growth (LOX IMVI [22]): -93%
- Growth (OVCAR-4 [23]): -47%
- Growth (NCI-H460 [24]): -52%
- Growth (HCT-116 [25]): 20%
- Growth (786-0 [26]): -26%
- Growth (HCT-116 [27]): -96%
- Growth (MCF7 [28]): 22%

- K app [1]: 9.4e+07 M⁻¹
SMILES: CN(C)CCNC(=O)c1ccc(NCCCN(C)CCCNc2ccc(C(=O)NCCN(C)C)c3nc4ccccc4cc23)c2cc3ccccc3nc12
- IC50 (Homo sapiens): 47 nM

SMILES: COc1ccc2nc3c(C(=O)NCCCN(C)CCCNC(=O)c4ccc(NCCN(C)C)c5c(O)c6cc(OC)ccc6nc45)ccc(NCCN(C)C)c3c(O)c2c1
- Growth (DU-145 [29]): -77%
- Growth (SNB-19 [2]): 38%
- Growth (LOX IMVI [30]): -73%
- Growth (SNB-19 [5]): 3%
- Growth (786-0 [7]): 28%
- Growth (LOX IMVI [8]): 31%
- Growth (OVCAR-4 [9]): 38%
- Growth (MCF7 [10]): 0%
- Growth (RPMI-8226 [12]): -36%
- Growth (RPMI-8226 [13]): 4%
- Growth (NCI-H460 [14]): 9%
- Growth (HCT-116 [31]): -97%
- Growth (DU-145 [15]): 25%
- Growth (SNB-19 [32]): -85%
- Growth (NCI-H460 [33]): -90%
- Growth (RPMI-8226 [34]): -44%
- Growth (DU-145 [16]): -25%
- Growth (HCT-116 [19]): -23%
- Growth (LOX IMVI [20]): -2%
- IC50 (Homo sapiens): 2 nM
- Growth (MCF7 [35]): -85%
- Growth (OVCAR-4 [23]): -21%
- Growth (NCI-H460 [24]): -10%
- Growth (OVCAR-4 [36]): -96%
- Growth (HCT-116 [25]): 17%
- Growth (786-0 [26]): 1%
- Growth (MCF7 [28]): 18%
- Growth (786-0 [37]): -98%

SMILES: CN(C)CCNC(=O)c1ccc(NCCN(C)C)c2c(O)c3cc([N+](=O)[O-])ccc3nc12
- IC50 (Homo sapiens): 190 nM

SMILES: CN(CCNC(=O)c1ccc(Cl)c2c(O)c3ccccc3nc12)CCNC(=O)c1ccc(Cl)c2c(O)c3ccccc3nc12
- IC50 (Homo sapiens): 5500 nM

- K app [1]: 7.4e+07 M⁻¹
SMILES: CN(C)CCNC(=O)c1ccc(NCCCN(C)CCCNc2ccc(C(=O)NCCN(C)C)c3nc4ccc(O)cc4c(O)c23)c2c(O)c3cc(O)ccc3nc12
- IC50 (Homo sapiens): 6900 nM

SMILES: O=C1c2c(O)ccc(O)c2C(=O)c2c(NCCNCCO)ccc(NCCNCCO)c21 [MITOXANTRONE]
- IC50 (Homo sapiens): 10 nM
